According to ChEMBL document CHEMBL1137992, “Long hydrocarbon chain keto diols and diacids that favorably alter lipid disorders in vivo” (J Med Chem, 2004):

What was measured:
Assay type in all cases: functional
Rattus norvegicus [1] = assay: Amount of non-HDL-cholesterol in obese Zucker rats after 2 weeks of treatment at a dose of 0 mg/kg/day
In short: (§1)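 Female Zucker fatty rats [Crl:(Zuc)-faBR], 10–12 weeks old (400–500 g), dosed once daily by oral gavage in 20% EtOH/80% PEG-200 (dose volume 0.25% of body weight). Rats were fasted 6 h and bled before dosing and at day 7 (orbital plexus), and at day 14 (cardiac puncture). Serum cholesterol fractions came from Superose 6 gel-filtration lipoprotein profiles (% peak area × serum total cholesterol). Values are mean ± SEM.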

Rattus norvegicus [2] = assay: Amount of glucose in obese Zucker rats at pre-treatment at a dose of 0 mg/kg/day
In short: (§2)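 Female Zucker fatty rats [Crl:(Zuc)-faBR], 10–12 weeks old (400–500 g), gavaged daily with vehicle (20% EtOH/80% PEG-200, 0.25% of body weight) or compound. After a 6-h fast, blood glucose was read by glucometer from tail-prick blood of unanesthetized rats before dosing and after 1 and 2 weeks. Values are mean ± SEM.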

Rattus norvegicus [3] = assay: Amount of insulin in obese Zucker rats after 2 weeks of treatment at a dose of 3 mg/kg/day
In short: (§3)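 Female obese Zucker rats [Crl:(Zuc)-faBR], 400–500 g, given daily oral gavage in 20% EtOH/80% PEG-200 for up to 14 days. After a 6-h fast, serum was collected pretreatment and at day 7 (orbital bleed) and day 14 (cardiac puncture) and stored at -80 °C. Insulin was measured by ELISA. Values are mean ± SEM.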

Rattus norvegicus [4] = assay: Amount of insulin in obese Zucker rats at pre-treatment at a dose of 100 mg/kg/day; in short: as §3
Rattus norvegicus [5] = assay: Amount of glucose in obese Zucker rats at pre-treatment at a dose of 3 mg/kg/day; in short: as §2
Rattus norvegicus [6] = assay: Amount of insulin in obese Zucker rats after 2 weeks of treatment at a dose of 10 mg/kg/day; in short: as §3
Rattus norvegicus [7] = assay: Amount of non-HDL-cholesterol in obese Zucker rats after 2 weeks of treatment at a dose of 30 mg/kg/day
In short: (§4)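 Female obese Zucker fatty rats [Crl:(Zuc)-faBR], 10–12 weeks old (400–500 g), on chow. Compound in 20% EtOH/80% PEG-200 (v/v) given by daily oral gavage. After a 6-h fast, serum was taken before dosing and at 7 days (orbital plexus), and at 14 days (cardiac puncture). Lipoprotein cholesterol came from Superose 6HR gel-filtration profiles × serum total cholesterol. Mean ± SEM.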

Rattus norvegicus [8] = assay: Amount of triglycerides in obese Zucker rats after 1 week of treatment at a dose of 10 mg/kg/day
In short: (§5)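 Female Zucker fatty rats [Crl:(Zuc)-faBR], 10–12 weeks old (400–500 g), dosed once daily by oral gavage in 20% EtOH/80% PEG-200 for up to 14 days. After a 6-h fast, serum was taken pre-dose, at day 7 (orbital venous plexus, O2/CO2 anaesthesia) and at day 14 (cardiac puncture), stored at −80 °C, and assayed on a Hitachi 912 automatic analyzer. Mean ± SEM.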

Rattus norvegicus [9] = assay: Amount of non-HDL-cholesterol in obese Zucker rats at pre-treatment at a dose of 0 mg/kg/day; in short: as §4
Rattus norvegicus [10] = assay: Percent increase in HDL-cholesterol in obese Zucker rats after 1 week of treatment at a dose of 30 mg/kg/day
In short: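 Female Zucker fatty rats [Crl:(Zuc)-faBR], 10–12 weeks, 400–500 g, acclimated 7 days on chow. Compound or vehicle (20% EtOH/80% PEG-200) given by daily oral gavage for 2 weeks, 0–100 mg/kg/day. After a 6 h fast, blood was taken before dosing, at 1 wk and at 2 wk. Serum lipids, NEFA and insulin (ELISA) were measured; glucose by glucometer. HDL/non-HDL-C came from Superose 6 gel-filtration profiles. Values are % change from pretreatment, mean ± SEM.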

Rattus norvegicus [11] = assay: Amount of HDL-cholesterol in obese Zucker rats after 1 week of treatment at a dose of 10 mg/kg/day; in short: as §1
Rattus norvegicus [12] = assay: Amount of nonesterified fatty acids in obese Zucker rats at pre-treatment at a dose of 10 mg/kg/day; in short: as §5
Rattus norvegicus [13] = assay: Amount of nonesterified fatty acids in obese Zucker rats after 1 week of treatment at a dose of 0 mg/kg/day; in short: as §5
Rattus norvegicus [14] = assay: Amount of HDL-cholesterol in obese Zucker rats after 2 weeks of treatment at a dose of 100 mg/kg/day; in short: as §1
Rattus norvegicus [15] = assay: Amount of nonesterified fatty acids in obese Zucker rats at pre-treatment at a dose of 30 mg/kg/day; in short: as §5
Rattus norvegicus [16] = assay: Amount of non-HDL-cholesterol in obese Zucker rats after 1 week of treatment at a dose of 0 mg/kg/day; in short: as §1
Rattus norvegicus [17] = assay: Amount of nonesterified fatty acids in obese Zucker rats after 2 weeks of treatment at a dose of 0 mg/kg/day; in short: as §5
Rattus norvegicus [18] = assay: Amount of triglycerides in obese Zucker rats after 1 week of treatment at a dose of 100 mg/kg/day; in short: as §5
Rattus norvegicus [19] = assay: Percentage change of triglycerides in obese female Zucker rats after 1 week of pre-treatment at a dose of 100 mg/kg/day
In short: (§6)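 Female Zucker fatty rats [Crl:(Zuc)-faBR], 10–12 weeks old (400–500 g), acclimated 7 days and fed rodent chow. Dosed once daily by oral gavage in 20% EtOH/80% PEG-200 (v/v), at 0.25% of body weight, for 2 weeks. Blood taken after a 6-h fast: orbital plexus before dosing and at day 7, cardiac puncture at day 14. Serum lipoprotein cholesterol measured by Superose 6 gel filtration with on-line cholesterol detection. Values are % change from pretreatment, mean ± SEM.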

Rattus norvegicus [20] = assay: Amount of glucose in obese Zucker rats after 2 weeks of treatment at a dose of 3 mg/kg/day; in short: as §2
Rattus norvegicus [21] = assay: Percentage change of non-HDL cholesterol levels in obese female Zucker rats after 1 week of pre-treatment at a dose of 100 mg/kg/day; in short: as §6
Rattus norvegicus [22] = assay: Amount of HDL-cholesterol in obese Zucker rats after 2 weeks of treatment at a dose of 10 mg/kg/day; in short: as §1
Rattus norvegicus [23] = assay: Amount of HDL-cholesterol in obese Zucker rats after 1 week of treatment at a dose of 100 mg/kg/day; in short: as §1
Rattus norvegicus [24] = assay: Amount of insulin in obese Zucker rats after 2 weeks of treatment at a dose of 100 mg/kg/day; in short: as §3
Rattus norvegicus [25] = assay: Amount of non-HDL-cholesterol in obese Zucker rats after 1 week of treatment at a dose of 10 mg/kg/day; in short: as §1
Rattus norvegicus [26] = assay: Amount of non-HDL-cholesterol in obese Zucker rats at pre-treatment at a dose of 3 mg/kg/day; in short: as §4
Rattus norvegicus [27] = assay: Amount of insulin in obese Zucker rats after 1 week of treatment at a dose of 3 mg/kg/day; in short: as §3
Rattus norvegicus [28] = assay: Amount of glucose in obese Zucker rats at pre-treatment at a dose of 10 mg/kg/day; in short: as §2
Rattus norvegicus [29] = assay: Amount of triglycerides in obese Zucker rats after 2 weeks of treatment at a dose of 30 mg/kg/day; in short: as §5
Rattus norvegicus [30] = assay: Amount of nonesterified fatty acids in obese Zucker rats at pre-treatment at a dose of 100 mg/kg/day; in short: as §5
Rattus norvegicus [31] = assay: Amount of nonesterified fatty acids in obese Zucker rats at pre-treatment at a dose of 0 mg/kg/day; in short: as §5

SMILES | Activity (Rattus norvegicus [1]) [mg/dL] | Activity (Rattus norvegicus [2]) [mg/dL] | Activity (Rattus norvegicus [3]) [ng/mL] | Activity (Rattus norvegicus [4]) [ng/mL] | Activity (Rattus norvegicus [5]) [mg/dL] | Activity (Rattus norvegicus [6]) [ng/mL] | Activity (Rattus norvegicus [7]) [mg/dL] | Activity (Rattus norvegicus [8]) [mg/dL] | Activity (Rattus norvegicus [9]) [mg/dL] | Activity (Rattus norvegicus [10]) [%] | Activity (Rattus norvegicus [11]) [mg/dL] | Activity (Rattus norvegicus [12]) [mg/dL] | Activity (Rattus norvegicus [13]) [mg/dL] | Activity (Rattus norvegicus [14]) [mg/dL] | Activity (Rattus norvegicus [15]) [mg/dL] | Activity (Rattus norvegicus [16]) [mg/dL] | Activity (Rattus norvegicus [17]) [mg/dL] | Activity (Rattus norvegicus [18]) [mg/dL] | Change (Rattus norvegicus [19]) [%] | Activity (Rattus norvegicus [20]) [mg/dL] | also measured
CC(C)(CO)CCCCC(=O)CCCCC(C)(C)CO | 30 | 125 | 7.8 | 9.6 | 118 | 7.8 | 38 | 602 | 25 | 40 | 52 | 1.2 | 1.3 | 79 | 1.4 | 36 | 1.6 | 485 | -54 | 103 | Change (Rattus norvegicus [21]): -23%; Activity (Rattus norvegicus [22]): 53 mg/dL; Activity (Rattus norvegicus [23]): 78 mg/dL; Activity (Rattus norvegicus [24]): 11 ng/mL; Activity (Rattus norvegicus [25]): 21 mg/dL; Activity (Rattus norvegicus [26]): 24 mg/dL; Activity (Rattus norvegicus [27]): 7.5 ng/mL; Activity (Rattus norvegicus [28]): 112 mg/dL; Activity (Rattus norvegicus [29]): 985 mg/dL; Activity (Rattus norvegicus [30]): 1.4 mg/dL; Activity (Rattus norvegicus [31]): 1.2 mg/dL
CC(C)(CCCCC(=O)CCCCC(C)(C)C(=O)O)C(=O)O | 29 | 134 | 8.6 | 8.1 | 108 | 8.9 | 43 | 692 | 40 | 56 | 47 | 1.6 | 1.5 | 68 | 1.4 | 43 | 1.4 | 383 | -75 | 103 | Change (Rattus norvegicus [21]): -62%; Activity (Rattus norvegicus [22]): 39 mg/dL; Activity (Rattus norvegicus [23]): 66 mg/dL; Activity (Rattus norvegicus [24]): 9.5 ng/mL; Activity (Rattus norvegicus [25]): 26 mg/dL; Activity (Rattus norvegicus [26]): 32 mg/dL; Activity (Rattus norvegicus [27]): 10.7 ng/mL; Activity (Rattus norvegicus [28]): 113 mg/dL; Activity (Rattus norvegicus [29]): 962 mg/dL; Activity (Rattus norvegicus [30]): 1.2 mg/dL; Activity (Rattus norvegicus [31]): 1.5 mg/dL
CC(C)(CCCCCC(=O)CCCCCC(C)(C)C(=O)O)C(=O)O | 28 | 129 | 7.3 | 11.9 | 114 | 9.1 | 30 | 553 | 20 | 156 | 136 | 1.2 | 1.3 | 141 | 1.3 | 29 | 1.3 | 69 | -93 | 124 | Change (Rattus norvegicus [21]): -98%; Activity (Rattus norvegicus [22]): 138 mg/dL; Activity (Rattus norvegicus [23]): 100 mg/dL; Activity (Rattus norvegicus [24]): 6 ng/mL; Activity (Rattus norvegicus [25]): 22 mg/dL; Activity (Rattus norvegicus [26]): 22 mg/dL; Activity (Rattus norvegicus [27]): 10 ng/mL; Activity (Rattus norvegicus [28]): 120 mg/dL; Activity (Rattus norvegicus [29]): 475 mg/dL; Activity (Rattus norvegicus [30]): 1.4 mg/dL; Activity (Rattus norvegicus [31]): 1.3 mg/dL
